Test [1] concerns the target Hepatocyte growth factor receptor (Homo sapiens, UniProt P08581). Description: Inhibition of c-Met (unknown origin) using poly (Glu, Tyr) 4:1 as substrate after 30 mins by HTRF assay. (In general: TR-FRET usually uses a lanthanide donor and a delayed reading to cut background.)
Test [2] relates to HT-29. In words: Cytotoxicity against human HT-29 cells after 72 hrs by MTT assay. The settings on record: HT-29, 72 h. A general note: Tetrazolium assays rely on reduction of a dye to a coloured formazan, in cell work by metabolically active cells.
The subject of test [3] is A549. In words: Cytotoxicity against human A549 cells after 72 hrs by MTT assay. To be noted: A549, 72 h.
The test system of another test is NCI-H460. Description: Cytotoxicity against human H460 cells after 72 hrs by MTT assay. The format is functional, cell-based. To be noted: NCI-H460, 72 h. The essentials: (§1)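 Cells grown in MEM with 10% FBS. About 4 × 10³ cells per well, incubated 24 h at 37°C in 5% CO₂. Compound added at the indicated final concentrations, then 72 h culture. MTT at […] final for 4 h at 37°C. Three independent experiments; IC50 reported as mean.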

Test [4] relates to U-87 MG. In words: Cytotoxicity against human U87MG cells after 72 hrs by MTT assay. The format is functional, cell-based, U-87MG ATCC. The method, boiled down:
as §1

Test [5] concerns HT-29. In words: Potency index, ratio of foretinib IC50 to compound IC50 for human HT-29 cells. The format is functional.
In test [6] the test system is A549. Description: Potency index, ratio of foretinib IC50 to compound IC50 for human A549 cells. It is filed as functional.
The nature of test [7]: Potency index, ratio of foretinib IC50 to compound IC50 for human H460 cells. It is filed as functional.
Test [8] relates to U-87 MG. Description: Potency index, ratio of foretinib IC50 to compound IC50 for human U87MG cells. The format is functional, U-87MG ATCC.
For test [9], the target named is T1, Receptor-type tyrosine-protein kinase FLT3 (Homo sapiens, UniProt P36888).
T1 sequence (P36888 whole entry): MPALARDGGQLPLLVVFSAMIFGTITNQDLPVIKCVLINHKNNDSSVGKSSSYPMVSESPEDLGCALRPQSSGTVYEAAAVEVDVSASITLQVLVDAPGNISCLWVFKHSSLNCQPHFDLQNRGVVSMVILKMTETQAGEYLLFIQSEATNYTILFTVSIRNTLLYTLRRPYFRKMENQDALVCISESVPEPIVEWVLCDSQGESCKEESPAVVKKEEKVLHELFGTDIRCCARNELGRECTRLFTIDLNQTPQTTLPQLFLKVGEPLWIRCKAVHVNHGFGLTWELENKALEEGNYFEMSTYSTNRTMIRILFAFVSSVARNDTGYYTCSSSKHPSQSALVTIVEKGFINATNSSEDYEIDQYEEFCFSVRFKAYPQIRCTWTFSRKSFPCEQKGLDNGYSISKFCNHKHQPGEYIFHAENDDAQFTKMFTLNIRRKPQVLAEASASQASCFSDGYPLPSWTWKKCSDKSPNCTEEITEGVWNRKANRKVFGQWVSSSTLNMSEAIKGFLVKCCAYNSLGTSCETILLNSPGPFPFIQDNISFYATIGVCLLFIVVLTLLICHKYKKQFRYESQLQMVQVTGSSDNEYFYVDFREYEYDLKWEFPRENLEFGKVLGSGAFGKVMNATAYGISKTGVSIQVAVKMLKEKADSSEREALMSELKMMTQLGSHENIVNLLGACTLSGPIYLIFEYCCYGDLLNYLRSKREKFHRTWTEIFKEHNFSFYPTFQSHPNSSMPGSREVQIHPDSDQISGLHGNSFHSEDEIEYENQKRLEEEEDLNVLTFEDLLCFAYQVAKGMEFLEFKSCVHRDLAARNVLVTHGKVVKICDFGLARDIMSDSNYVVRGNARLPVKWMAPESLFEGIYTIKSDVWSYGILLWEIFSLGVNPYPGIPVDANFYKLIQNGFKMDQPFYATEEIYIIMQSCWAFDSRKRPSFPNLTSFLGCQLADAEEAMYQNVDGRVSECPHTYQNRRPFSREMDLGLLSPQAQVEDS
In words: Inhibition of Flt-3 (unknown origin) using poly (Glu, Tyr) 4:1 as substrate after 30 mins by HTRF assay. The essentials:
(§2)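 Purified kinase protein added to start the reaction on preloaded poly(Glu,Tyr) 4:1 substrate at 20 µg/mL. ATP 10 mM solution in HEPES 50 mM pH 7.0 buffer with DTT, MgCl₂, MnCl₂ and 0.1% NaN₃. Compounds added in 1% DMSO. Reaction run 30 min at 25°C, stopped with Streptavidin-XL665 plus Tk antibody cryptate, read at 320/615 nm. Percent inhibition taken against enzyme-free and full-enzyme controls; IC50 from inhibition curves.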

Test [10] deals with Platelet-derived growth factor receptor beta (Homo sapiens, UniProt P09619). Description: Inhibition of PDGFRbeta (unknown origin) using poly (Glu, Tyr) 4:1 as substrate after 30 mins by HTRF assay. The essentials:
as §2

Test [11] has as its target Mast/stem cell growth factor receptor Kit (Homo sapiens, UniProt P10721). Description: Inhibition of c-Kit (unknown origin) using poly (Glu, Tyr) 4:1 as substrate after 30 mins by HTRF assay. The essentials: as §2
The target of test [12] is Vascular endothelial growth factor receptor 2 (Homo sapiens, UniProt P35968). In words: Inhibition of VEGFR-2 (unknown origin) using poly (Glu, Tyr) 4:1 as substrate after 30 mins by HTRF assay. The essentials: as §2
Vascular endothelial growth factor receptor 2, sequence (P35968 whole entry): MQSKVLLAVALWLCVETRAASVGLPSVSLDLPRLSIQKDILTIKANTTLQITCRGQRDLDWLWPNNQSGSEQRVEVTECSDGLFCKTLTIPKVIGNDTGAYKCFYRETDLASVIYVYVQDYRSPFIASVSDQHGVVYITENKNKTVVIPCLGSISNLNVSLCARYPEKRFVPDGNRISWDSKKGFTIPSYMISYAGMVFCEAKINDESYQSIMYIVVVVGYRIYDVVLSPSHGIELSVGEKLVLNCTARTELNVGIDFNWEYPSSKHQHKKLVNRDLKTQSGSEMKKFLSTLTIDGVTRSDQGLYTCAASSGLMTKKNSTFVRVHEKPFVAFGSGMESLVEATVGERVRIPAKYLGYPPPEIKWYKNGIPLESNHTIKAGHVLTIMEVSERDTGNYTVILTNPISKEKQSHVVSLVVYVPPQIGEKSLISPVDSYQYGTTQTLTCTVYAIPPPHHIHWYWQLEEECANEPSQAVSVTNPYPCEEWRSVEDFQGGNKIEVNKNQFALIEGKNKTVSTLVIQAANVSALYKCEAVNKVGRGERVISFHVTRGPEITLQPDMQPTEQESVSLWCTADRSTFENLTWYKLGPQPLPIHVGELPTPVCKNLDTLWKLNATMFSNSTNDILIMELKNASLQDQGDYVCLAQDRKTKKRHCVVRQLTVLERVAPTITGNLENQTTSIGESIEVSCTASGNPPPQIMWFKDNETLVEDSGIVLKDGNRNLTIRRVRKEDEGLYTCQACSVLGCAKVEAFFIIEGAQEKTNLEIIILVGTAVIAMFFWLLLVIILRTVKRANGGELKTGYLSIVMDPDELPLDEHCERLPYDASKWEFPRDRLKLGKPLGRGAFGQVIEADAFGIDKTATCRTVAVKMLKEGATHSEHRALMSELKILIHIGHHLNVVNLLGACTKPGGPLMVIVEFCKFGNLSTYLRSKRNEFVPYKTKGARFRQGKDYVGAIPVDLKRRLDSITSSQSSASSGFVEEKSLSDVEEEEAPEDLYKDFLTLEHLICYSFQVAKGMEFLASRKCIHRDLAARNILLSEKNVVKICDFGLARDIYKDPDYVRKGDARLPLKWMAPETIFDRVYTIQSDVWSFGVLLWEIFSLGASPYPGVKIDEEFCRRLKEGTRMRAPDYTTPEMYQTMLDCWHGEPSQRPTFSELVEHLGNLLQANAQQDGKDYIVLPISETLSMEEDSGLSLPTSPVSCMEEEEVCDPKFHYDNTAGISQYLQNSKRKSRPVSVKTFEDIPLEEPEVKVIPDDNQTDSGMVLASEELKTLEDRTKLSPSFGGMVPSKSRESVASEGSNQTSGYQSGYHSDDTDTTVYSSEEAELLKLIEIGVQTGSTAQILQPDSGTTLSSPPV
The target in test [13] is Epidermal growth factor receptor (Homo sapiens, UniProt P00533). In words: Inhibition of EGFR (unknown origin) using poly (Glu, Tyr) 4:1 as substrate after 30 mins by HTRF assay. The method, boiled down: as §2
Epidermal growth factor receptor, sequence (P00533 whole entry): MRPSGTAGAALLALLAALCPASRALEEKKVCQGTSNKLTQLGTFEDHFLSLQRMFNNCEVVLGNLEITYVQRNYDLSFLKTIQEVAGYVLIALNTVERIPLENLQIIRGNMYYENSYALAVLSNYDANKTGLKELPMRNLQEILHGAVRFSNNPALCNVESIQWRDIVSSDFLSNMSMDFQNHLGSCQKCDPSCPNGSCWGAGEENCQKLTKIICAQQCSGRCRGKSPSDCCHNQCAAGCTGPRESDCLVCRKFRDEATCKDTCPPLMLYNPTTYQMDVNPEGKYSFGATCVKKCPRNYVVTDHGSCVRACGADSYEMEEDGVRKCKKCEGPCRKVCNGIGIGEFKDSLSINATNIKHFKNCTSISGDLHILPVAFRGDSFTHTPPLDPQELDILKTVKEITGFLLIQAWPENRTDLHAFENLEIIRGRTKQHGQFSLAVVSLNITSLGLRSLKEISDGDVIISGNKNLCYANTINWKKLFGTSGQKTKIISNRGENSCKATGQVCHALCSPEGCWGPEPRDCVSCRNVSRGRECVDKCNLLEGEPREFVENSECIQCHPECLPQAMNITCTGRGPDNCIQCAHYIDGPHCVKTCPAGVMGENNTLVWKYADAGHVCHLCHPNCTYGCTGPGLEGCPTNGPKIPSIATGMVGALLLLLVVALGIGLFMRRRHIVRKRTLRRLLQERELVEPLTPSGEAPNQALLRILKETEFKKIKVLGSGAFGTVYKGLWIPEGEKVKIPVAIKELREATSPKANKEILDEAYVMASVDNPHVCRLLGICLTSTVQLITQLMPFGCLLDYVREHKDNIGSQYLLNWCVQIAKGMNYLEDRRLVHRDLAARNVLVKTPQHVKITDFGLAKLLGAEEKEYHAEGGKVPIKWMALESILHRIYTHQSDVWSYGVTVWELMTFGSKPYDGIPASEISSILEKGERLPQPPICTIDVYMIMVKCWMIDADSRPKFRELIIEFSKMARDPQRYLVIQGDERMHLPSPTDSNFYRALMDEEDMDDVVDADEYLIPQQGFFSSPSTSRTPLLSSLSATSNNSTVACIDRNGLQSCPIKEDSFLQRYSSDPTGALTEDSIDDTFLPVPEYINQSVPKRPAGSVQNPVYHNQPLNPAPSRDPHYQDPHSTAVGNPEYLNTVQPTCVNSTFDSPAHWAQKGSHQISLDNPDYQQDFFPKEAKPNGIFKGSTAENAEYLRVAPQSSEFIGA

The structures appear in SMILES notation.

Hepatocyte growth factor receptor, sequence (P08581 whole entry): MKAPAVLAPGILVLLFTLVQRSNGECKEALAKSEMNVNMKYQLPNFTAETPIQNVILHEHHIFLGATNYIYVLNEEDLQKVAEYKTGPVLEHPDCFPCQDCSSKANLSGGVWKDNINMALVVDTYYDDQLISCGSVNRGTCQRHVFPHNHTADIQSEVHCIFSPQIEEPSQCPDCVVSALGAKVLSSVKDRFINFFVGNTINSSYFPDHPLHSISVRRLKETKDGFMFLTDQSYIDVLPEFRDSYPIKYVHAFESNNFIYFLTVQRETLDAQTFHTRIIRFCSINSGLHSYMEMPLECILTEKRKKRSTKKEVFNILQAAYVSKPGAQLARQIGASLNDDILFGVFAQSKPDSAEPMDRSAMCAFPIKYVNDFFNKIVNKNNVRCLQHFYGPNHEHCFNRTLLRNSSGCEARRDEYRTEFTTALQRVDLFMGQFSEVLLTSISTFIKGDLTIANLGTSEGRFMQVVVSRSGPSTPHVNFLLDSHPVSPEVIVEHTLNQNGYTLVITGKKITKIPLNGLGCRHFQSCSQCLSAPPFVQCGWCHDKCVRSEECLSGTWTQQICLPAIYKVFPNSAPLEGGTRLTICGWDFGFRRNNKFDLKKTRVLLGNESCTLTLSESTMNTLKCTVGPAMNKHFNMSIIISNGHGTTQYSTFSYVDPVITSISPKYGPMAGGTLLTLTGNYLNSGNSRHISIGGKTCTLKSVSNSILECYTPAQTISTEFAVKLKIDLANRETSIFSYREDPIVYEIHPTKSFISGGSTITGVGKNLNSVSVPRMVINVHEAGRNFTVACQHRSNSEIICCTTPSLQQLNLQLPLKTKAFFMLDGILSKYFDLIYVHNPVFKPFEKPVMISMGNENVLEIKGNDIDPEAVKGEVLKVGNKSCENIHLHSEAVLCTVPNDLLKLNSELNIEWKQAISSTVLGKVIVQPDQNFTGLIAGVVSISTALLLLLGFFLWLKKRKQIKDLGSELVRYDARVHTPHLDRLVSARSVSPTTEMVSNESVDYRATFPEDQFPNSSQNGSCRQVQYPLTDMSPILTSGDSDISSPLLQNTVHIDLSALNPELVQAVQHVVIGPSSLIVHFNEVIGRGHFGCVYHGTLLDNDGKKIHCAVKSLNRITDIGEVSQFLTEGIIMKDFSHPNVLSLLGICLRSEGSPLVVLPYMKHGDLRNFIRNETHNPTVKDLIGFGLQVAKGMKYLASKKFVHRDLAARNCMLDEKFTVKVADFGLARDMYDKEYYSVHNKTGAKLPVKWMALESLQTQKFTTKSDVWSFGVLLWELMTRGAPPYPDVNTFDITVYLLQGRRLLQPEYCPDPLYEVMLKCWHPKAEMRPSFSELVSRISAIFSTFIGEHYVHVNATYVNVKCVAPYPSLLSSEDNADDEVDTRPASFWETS
Platelet-derived growth factor receptor beta, sequence (P09619 whole entry): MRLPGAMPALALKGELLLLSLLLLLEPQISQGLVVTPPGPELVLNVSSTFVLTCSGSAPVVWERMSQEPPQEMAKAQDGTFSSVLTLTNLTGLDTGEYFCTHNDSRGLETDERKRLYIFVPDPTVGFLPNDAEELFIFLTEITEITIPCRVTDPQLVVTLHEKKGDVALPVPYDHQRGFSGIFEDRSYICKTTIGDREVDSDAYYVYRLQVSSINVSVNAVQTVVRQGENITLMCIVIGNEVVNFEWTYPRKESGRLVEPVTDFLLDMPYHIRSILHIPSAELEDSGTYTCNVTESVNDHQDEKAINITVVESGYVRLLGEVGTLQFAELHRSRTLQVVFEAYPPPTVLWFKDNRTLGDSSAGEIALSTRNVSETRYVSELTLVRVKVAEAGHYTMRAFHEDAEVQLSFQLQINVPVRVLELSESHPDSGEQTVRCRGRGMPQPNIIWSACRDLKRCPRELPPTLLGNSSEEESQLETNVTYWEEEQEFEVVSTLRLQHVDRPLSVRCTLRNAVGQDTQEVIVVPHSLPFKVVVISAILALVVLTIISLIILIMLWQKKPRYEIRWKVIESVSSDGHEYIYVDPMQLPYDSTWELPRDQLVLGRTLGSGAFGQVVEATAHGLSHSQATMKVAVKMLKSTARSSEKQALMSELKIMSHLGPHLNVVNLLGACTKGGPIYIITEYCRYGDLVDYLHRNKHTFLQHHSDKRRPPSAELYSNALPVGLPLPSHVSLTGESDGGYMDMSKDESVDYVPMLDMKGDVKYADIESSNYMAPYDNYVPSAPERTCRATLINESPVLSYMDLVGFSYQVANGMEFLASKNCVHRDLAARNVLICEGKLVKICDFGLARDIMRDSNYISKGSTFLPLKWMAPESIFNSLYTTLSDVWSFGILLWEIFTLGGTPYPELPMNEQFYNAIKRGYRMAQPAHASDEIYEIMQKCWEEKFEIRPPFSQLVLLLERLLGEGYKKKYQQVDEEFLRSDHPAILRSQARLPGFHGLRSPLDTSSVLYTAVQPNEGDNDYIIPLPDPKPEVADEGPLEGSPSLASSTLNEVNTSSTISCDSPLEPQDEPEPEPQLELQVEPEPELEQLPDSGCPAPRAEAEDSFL

As a reminder, the IC50 is the concentration that inhibits the measured activity by half. A low value points to greater potency. In the case of `Cc1cc(=O)n(-c2ccccc2)nc1C(=O)Nc1ccc(Oc2ccnc3c2ccn3C)cc1`, in test [1], it took 0.0195 µM to reach half-maximal inhibition (IC50). That is a double-digit nanomolar value.

`Cc1cc(=O)n(-c2ccccc2F)nc1C(=O)Nc1ccc(Oc2ccnc3[nH]ccc23)cc1`: the IC50 in test [1] stood at 0.0126 µM. This IC50 lies about 1.5-fold lower than the previous one.

Take `Cc1cc(=O)n(-c2ccc(Br)cc2F)nc1C(=O)Nc1ccc(Oc2ccnc3c2ccn3C)cc1`: in [1], the 50% inhibitory concentration (IC50) was 0.0362 µM. Against the preceding molecule, the IC50 is about 2.9-fold higher.

Take `COc1ccc(-n2nc(C(=O)Nc3ccc(Oc4ccnc5[nH]ccc45)c(F)c3)c(C)cc2=O)cc1`: inhibition in test [1] was half-maximal at 0.0183 µM (IC50). This IC50 is about 2-fold lower than that of the molecule before.

`Cc1ccc(C)c(-n2nc(C(=O)Nc3ccc(Oc4ccnc5[nH]ccc45)cc3)c(C)cc2=O)c1` had a concentration for half-maximal inhibition (IC50) in [1] of 0.0335 µM.

Consider `Cc1cc(=O)n(-c2ccc(F)cc2)nc1C(=O)Nc1ccc(Oc2ccnc3[nH]ccc23)cc1`, for which the IC50 in test [1] was found to be 0.00842 µM; with HT-29 [2], 0.14 µM; in the test with A549 [3] it was 0.23 µM; in the test on NCI-H460, 0.16 µM; with U-87 MG [4], 5.46 µM.

In the case of `Cc1cc(=O)n(-c2ccc(F)c(Cl)c2)nc1C(=O)Nc1ccc(Oc2ccnc3[nH]ccc23)cc1`, the IC50 in test [1] is 0.0422 µM. In other words, the double-digit nanomolar range.

On to `Cc1cc(=O)n(-c2ccccc2F)nc1C(=O)Nc1ccc(Oc2ccnc3c2ccn3C)cc1`, for which the IC50 in test [1] came to 0.0144 µM.

In test [1], `Cc1ccccc1-n1nc(C(=O)Nc2ccc(Oc3ccnc4[nH]ccc34)cc2)c(C)cc1=O` yielded an IC50 of 0.0191 µM.

Turning to `Cc1cc(=O)n(-c2ccccc2F)nc1C(=O)Nc1ccc(Oc2ccnc3[nH]ccc23)c(F)c1`, the IC50 in [1] is 0.00502 µM. Against the preceding molecule, the IC50 is about 3.8-fold lower.

In the case of `Cc1cc(=O)n(-c2ccc(Br)cc2F)nc1C(=O)Nc1ccc(Oc2ccnc3[nH]ccc23)c(F)c1`, the IC50 in test [1] worked out at 0.0182 µM.

`Cc1cc(=O)n(-c2cccc(F)c2)nc1C(=O)Nc1ccc(Oc2ccnc3[nH]ccc23)c(F)c1` gave an IC50 in test [1] of 0.00561 µM. This IC50 is about 3.2-fold lower than that of the molecule before.

In test [1], `Cc1cc(=O)n(-c2cccc(C(F)(F)F)c2)nc1C(=O)Nc1ccc(Oc2ccnc3[nH]ccc23)cc1` returned a half-maximal inhibitory concentration (IC50) of 0.0353 µM. This IC50 lies about 6.3-fold higher than the previous one.

Regarding `Cc1cc(=O)n(-c2cccc(Br)c2)nc1C(=O)Nc1ccc(Oc2ccnc3c2ccn3C)cc1`, 0.0105 µM corresponded to half-maximal inhibition in test [1] (IC50).

With `Cc1cc(=O)n(-c2cccc(F)c2)nc1C(=O)Nc1ccc(Oc2ccnc3[nH]ccc23)cc1`, the 50% inhibitory concentration (IC50) turned out to be 0.0116 µM in test [1]; 0.21 µM in the test on HT-29 [2]; 0.42 µM with A549 [3]; 0.19 µM in the test with NCI-H460; 3.42 µM in the test with U-87 MG [4].

In test [1], `Cc1cc(=O)n(-c2ccc(Cl)cc2Cl)nc1C(=O)Nc1ccc(Oc2ccnc3[nH]ccc23)c(F)c1` came in with a half-inhibitory concentration (IC50) of 0.0224 µM.

The molecule `Cc1cc(=O)n(-c2ccccc2C(F)(F)F)nc1C(=O)Nc1ccc(Oc2ccnc3c2ccn3C)cc1` gave a half-maximal inhibitory concentration (IC50) in test [1] of 0.0463 µM.

As for `Cc1cc(=O)n(-c2ccc(Br)cc2F)nc1C(=O)Nc1ccc(Oc2ccnc3[nH]ccc23)cc1`, the IC50 in [1] is 0.0412 µM.

Molecule `Cc1cc(=O)n(-c2ccc(F)cc2)nc1C(=O)Nc1ccc(Oc2ccnc3c2ccn3C)cc1` yielded an IC50 in test [1] of 0.00921 µM.

For the molecule `COc1ccc(-n2nc(C(=O)Nc3ccc(Oc4ccnc5[nH]ccc45)cc3)c(C)cc2=O)cc1`, the IC50 in [1] turned out to be 0.0469 µM. This IC50 lies about 5.1-fold higher than the previous one.

`Cc1cc(=O)n(-c2ccccc2C(F)(F)F)nc1C(=O)Nc1ccc(Oc2ccnc3[nH]ccc23)c(F)c1` returned an IC50 in test [1] of 0.0112 µM.

In [1], `Cc1cc(=O)n(-c2ccc(Cl)cc2Cl)nc1C(=O)Nc1ccc(Oc2ccnc3[nH]ccc23)cc1` registered an IC50 of 0.0563 µM.

For `Cc1cc(=O)n(-c2cccc(C(F)(F)F)c2)nc1C(=O)Nc1ccc(Oc2ccnc3c2ccn3C)cc1`, in [1], the IC50 is 0.0322 µM.

For the molecule `Cc1cc(=O)n(-c2cccc(C(F)(F)F)c2)nc1C(=O)Nc1ccc(Oc2ccnc3c2ccn3C)c(F)c1`, the half-inhibitory concentration (IC50) in test [1] was found to be 0.0293 µM; with HT-29 [2], 0.36 µM; in the test with A549 [3], 0.62 µM; with NCI-H460, 0.52 µM; in the test on U-87 MG [4], 2.31 µM.

For the molecule `Cc1cc(=O)n(-c2cccc(F)c2)nc1C(=O)Nc1ccc(Oc2ccnc3c2ccn3C)cc1`, the IC50 worked out at 0.0153 µM in [1]; 0.32 µM in the test on HT-29 [2]; 0.41 µM in the test on A549 [3]; 0.32 µM in the test with NCI-H460; 8.82 µM in the test with U-87 MG [4].

In turn, `Cc1cc(=O)n(-c2ccc(F)c(Cl)c2)nc1C(=O)Nc1ccc(Oc2ccnc3c2ccn3C)cc1` came in with an IC50 in [1] of 0.0453 µM. This counts as double-digit nanomolar.

`Cc1ccc(C)c(-n2nc(C(=O)Nc3ccc(Oc4ccnc5c4ccn5C)cc3)c(C)cc2=O)c1` showed an IC50 in test [1] of 0.0413 µM.

As to `Cc1cc(=O)n(-c2ccccc2)nc1C(=O)Nc1ccc(Oc2ccnc3[nH]ccc23)cc1`, in test [1], it took 0.0183 µM to reach half-maximal inhibition (IC50).

In the case of `Cc1cc(=O)n(-c2ccccc2C(F)(F)F)nc1C(=O)Nc1ccc(Oc2ccnc3[nH]ccc23)cc1`, the concentration for half-maximal inhibition (IC50) in test [1] was found to be 0.0395 µM.

Turning to `Cc1cc(=O)n(-c2ccc(F)cc2)nc1C(=O)Nc1ccc(Oc2ccnc3[nH]ccc23)c(F)c1`, the IC50 in test [1] amounted to 0.00106 µM; with HT-29 [2], 0.039 µM; in the test on A549 [3], 0.046 µM; in the test with NCI-H460, 0.091 µM; in the test with U-87 MG [4], 0.76 µM; in [9], 0.00132 µM. Besides, the concentration for half-maximal inhibition (IC50) in test [10] worked out at 0.00326 µM; in [11], 0.318 µM; in [12], 0.672 µM; in [13], 0.725 µM. The “Ratio IC50” value amounted to 6.4 with HT-29 [5], 7.8 with A549 [6], 3.2 in [7] and 1.3 in the test with U-87 MG [8].

In turn, `Cc1ccccc1-n1nc(C(=O)Nc2ccc(Oc3ccnc4[nH]ccc34)c(F)c2)c(C)cc1=O` yielded a concentration for half-maximal inhibition (IC50) in [1] of 0.0103 µM. This counts as double-digit nanomolar.

Turning to `Cc1cc(=O)n(-c2ccc(Cl)cc2Cl)nc1C(=O)Nc1ccc(Oc2ccnc3c2ccn3C)cc1`, the midpoint of inhibition in test [1], the IC50, lay at 0.0492 µM.

For the origin of these results see ChEMBL document CHEMBL4033630, “Discovery of novel 7-azaindole derivatives bearing dihydropyridazine moiety as c-Met kinase inhibitors” (Eur J Med Chem, 2017).
